Bioassay records deposited in PubChem BioAssay by several laboratories.
An excerpt weighted towards active compounds, which were near 2.9% of everything screened.
HSP90 inh: blocks HSP90-mediated luciferase refolding in reticulocyte lysate; 290,000 tested, 0.91% active; inhibition, % at 5.6 µM; Rabbit reticulocyte lysate, luciferase refolding luminescence, 3 h;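 active = inhibition above the screen-wide mean plus 3 SD, computed separately per campaign, cut at about 16% in these data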;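 note: inhibitors lower the luminescence because luciferase stays unfolded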
SENP8 block-1: blocks human SENP8 cleavage of Nedd8 substrate. Q96LD8. recombinant SENP8, Nedd8 substrate fluorescence. inhibition, % at 20 µM. 360,000 tested, 0.64% active. AID 602440; in the data active = inhibition mostly above about 40%, no sharp cut-off; inactive = mostly below about 27%
Target sequence (Q96LD8 whole entry, looked up): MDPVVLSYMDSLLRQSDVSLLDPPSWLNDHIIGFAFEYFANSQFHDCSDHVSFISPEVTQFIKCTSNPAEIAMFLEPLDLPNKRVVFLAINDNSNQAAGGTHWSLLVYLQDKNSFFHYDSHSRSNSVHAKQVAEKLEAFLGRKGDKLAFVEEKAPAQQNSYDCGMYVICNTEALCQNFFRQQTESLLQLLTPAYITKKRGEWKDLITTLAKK
SENP6 inh: SENP6 protease inhibition; 330,000 tested, 1.8% active; Recombinant SENP6 catalytic domain, aminoluciferin luminescence; AID 2599; inhibition, % at 10 µM; Q9GZR1;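 active = inhibition above about 50% at the single tested dose, limit read from the data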
SENP7 block: SENP7 protease inhibition. inhibition, % at 5 µM. 330,000 tested, 1.5% active. recombinant SENP7, Z-RLRGG-aminoluciferin luminescence, 40 min. Q9BQF6;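 active = inhibition above about 50% at the single test dose, limit read from the data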
SENP1 inh: blocks the human SENP1 SUMO protease catalytic domain. Q9P0U3. recombinant SENP1 catalytic domain, CyPet-SUMO1-YPet FRET cleavage. inhibition, % at 10 µM. 360,000 tested, 0.21% active;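 active = inhibition at least 30% at 10 µM, raw YFP signal under a set limit, fluorescence ratio 0.5 to 1.5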
Target sequence (Q9P0U3 419-644 limits assumed): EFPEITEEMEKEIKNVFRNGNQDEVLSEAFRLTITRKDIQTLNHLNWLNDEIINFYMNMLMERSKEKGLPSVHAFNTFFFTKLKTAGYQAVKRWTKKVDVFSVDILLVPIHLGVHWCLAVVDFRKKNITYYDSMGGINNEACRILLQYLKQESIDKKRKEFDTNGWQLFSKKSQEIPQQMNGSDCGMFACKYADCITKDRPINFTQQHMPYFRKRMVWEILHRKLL
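Compound: 10 µM single point, 0.5% DMSO; Test system: hSENP1 catalytic domain, recombinant; Timing: 50 min reaction at room temperature; Technique: FRET, CFP and YFP emission; Control set: no-enzyme wells low, DMSO-plus-enzyme wells high control.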
SENP8 block-2: SENP8 protease inhibition. 330,000 tested, 1.2% active. inhibition, % at 10 µM. purified SENP8, Z-RLRGG-aminoluciferin cleavage, luminescence; in the data active = inhibition above about 50%
HSP90 confirm: HSP90 inhibition, confirmation assay | inhibition, % at 5.9 µM | shares compounds with HSP90 inh | rabbit reticulocyte lysate, luciferase refolding luminescence, 3 h | 2,300 tested, 64% active; in the data active = inhibition above about 18%
luciferase ctr: firefly luciferase inhibition, HSP90 counter-screen; shares compounds with HSP90 inh; purified native firefly luciferase, luminescence; inhibition, % at 5.9 µM; 2,300 tested, 48% active; AID 1847;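 active = inhibition above the mean inhibition of all tested sample wells plus 3 SD, cut at about 10% in these data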
SENP8 confirm: confirmation of human SENP8 protease inhibitors. inhibition, % at 12.5 µM. 6,200 tested, 40% active. shares compounds with SENP7 block. Recombinant SENP8, Z-RLRGG-aminoluciferin luminescence, 60 min;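 active = mean inhibition across replicates above about 50%, limit read from the data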
SENP6 confirm: confirmation of human SENP6 protease inhibitors; shares compounds with SENP7 block; recombinant SENP6, Z-RLRGG-aminoluciferin luminescence; inhibition, % at 12.5 µM; 6,200 tested, 58% active; AID 488915
SENP7 confirm: confirmation of human SENP7 protease inhibitors. shares compounds with SENP7 block. AID 488917. inhibition, % at 12.5 µM. recombinant SENP7, Z-RLRGG-aminoluciferin luminescence, 40 min. 6,200 tested, 69% active
Casp3 select: selectivity test for SENP inhibitors: human caspase-3 inhibition; 6,200 tested, 60% active; purified caspase-3, Z-DEVD-aminoluciferin luminescence, 60 min; inhibition, % at 12.5 µM; shares compounds with SENP7 block; AID 488918;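 active = mean inhibition above about 50%, limit read from the data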
Target sequence (P42574 28-227 limits assumed): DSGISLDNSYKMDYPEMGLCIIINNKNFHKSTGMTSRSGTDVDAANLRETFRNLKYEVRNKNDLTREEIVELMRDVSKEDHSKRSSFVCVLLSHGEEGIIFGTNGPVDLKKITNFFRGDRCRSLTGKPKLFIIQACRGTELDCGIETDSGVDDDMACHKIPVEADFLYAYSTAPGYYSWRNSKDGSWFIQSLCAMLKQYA
SENP luc ctr: counter-screen for SENP inhibitors: luminescence interference; AID 488919; inhibition, % at 12.5 µM; Pre-incubated SENP8/Z-RLRGG-aminoluciferin, luciferase luminescence interference; shares compounds with SENP7 block; 6,200 tested, 39% active;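 active = mean inhibition above about 50% when retested at one dose, limit read from the data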
Numbers stand for hits; n = inactive; x = not tested or not shown.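 Rule for the calls, unless noted: active = mean inhibition above about 50% in the one-dose retest (limit read from the data); inactive = the rest.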

SMILES | HSP90 inh | SENP8 block-1 | SENP6 inh | SENP7 block | SENP1 inh | SENP8 block-2 | HSP90 confirm | luciferase ctr | SENP8 confirm | SENP6 confirm | SENP7 confirm | Casp3 select | SENP luc ctr
C=CCOc1c(Br)cc(/C=N/Nc2ccc(C(=O)O)cc2)cc1OCC | 20 | n | 85 | 55 | n | 77 | 24 | 10 | 88 | 87 | 94 | n | 56
Cc1ccc(-n2cnc3cc(NCc4cccs4)ccc32)cc1 | n | n | n | n | n | n | x | x | x | x | x | x | x
CC1CCN(C(=O)c2cc3c(ccc4ccccc43)o2)CC1 | 25 | n | 93 | 90 | n | 89 | 49 | 34 | 89 | 90 | 98 | 78 | 76
CC(c1ccccc1)n1c(SCC(=O)Nc2ccccc2)n[nH]c1=O (stereo not given) | n | n | n | n | n | n | x | x | x | x | x | x | x
O=C(CSc1cn(CC(=O)N2CCOCC2)c2ccccc12)N1CCOCC1 | n | n | n | n | n | n | x | x | x | x | x | x | x
O=c1nc(N/N=C/C=C/c2ccccc2)cn[nH]1 | 23.3 | n | n | 52.6 | n | n | 77.7 | 64.6 | n | n | n | n | n
COc1cc(SC)ccc1C(=O)Nc1ncc(C)s1 | 80.5 | n | 95.7 | 93.5 | n | 88.6 | 87.5 | 84.8 | 90.0 | 90.8 | 100.0 | 89.1 | n
N/C(=N\OC(=O)c1ccccc1)c1ccccn1 | 58 | n | 96 | 98 | n | 92 | 38 | 87 | 97 | 98 | 102 | 98 | 95
CC(C)(C)OC(=O)N1CCCC(C(=O)Nc2ccc(C(=O)NCc3ccccc3)cc2)C1 (stereo not given) | x | n | x | x | n | x | x | x | x | x | x | x | x
CCN(C(=O)Nc1cccc(Cl)c1)c1ccccc1 | n | n | n | n | n | n | x | x | x | x | x | x | x
Cc1cc(C(=O)COC(=O)c2ccc(O)cc2)c(C)n1CC1CCCO1 (stereo not given) | 32 | n | 54 | n | n | n | 39 | 43 | 54 | n | 83 | 67 | n
Cc1ccc2c(COC(=O)C3CSC4(C)CCC(=O)N34)cc(=O)oc2c1C (stereo not given) | x | n | n | n | n | n | x | x | x | x | x | x | x
Cc1[nH]n(-c2ccccc2)c(=O)c1N=Nc1cccc(C(=O)O)c1 | 23.1 | 49.4 | 56.5 | n | n | n | 66.2 | 78.5 | n | n | 58.7 | n | n
Cc1ccc(S(=O)(=O)Nc2ccc(=O)n(Cc3ccc(Cl)c(Cl)c3)c2)cc1 | n | n | n | n | n | n | x | x | x | x | x | x | x
CS(=O)(=O)c1ccc(-c2cn3cc(C(=O)O)ccc3n2)cc1 | 63 | n | 60 | 58 | n | 55 | 75 | n | n | 66 | 86 | n | 56
Cc1ccnc(NC(=O)C2CC(=O)N(c3ccc4c(c3)OCCO4)C2)c1 (stereo not given) | n | n | n | n | n | n | x | x | x | x | x | x | x
CCCCc1cc(=O)oc2cc(OC(C)C(=O)NCC3CCC(C(=O)O)CC3)c(Cl)cc12 (stereo not given) | n | n | n | n | n | n | x | x | x | x | x | x | x
Cc1ccc2nc(Cl)c(/C=N/Nc3nc(C)cc(C)n3)c(=O)n2c1 | n | n | n | n | n | n | x | x | x | x | x | x | x
CC(C(=O)O)c1ccc(N2Cc3ccccc3C2=O)cc1 (stereo not given) | 27 | n | 54 | n | n | n | 36 | 32 | n | n | 72 | 78 | 55
Cc1ccc2nc(-c3ccccc3N)[nH]c2c1 | 21.5 | n | 93.2 | 95.0 | n | 89.6 | 38.6 | 33.2 | n | 95.6 | 102.1 | 91.4 | 90.3
COCCCNC(=O)c1c(N)n(-c2ccccc2)c2nc3ccccc3nc12 | n | n | n | n | n | n | x | x | x | x | x | x | x
CCC(=O)Nc1cccc(-c2ccc(N3CCCCC3)nn2)c1 | 25 | n | 58 | 52 | n | n | 47 | 15 | 52 | n | 79 | 77 | 61
O=C(Nc1ccc(Cl)c(Cl)c1)OCCNC(=O)c1ccncc1 | n | n | n | n | n | n | x | x | x | x | x | x | x
CC(=O)N1CCN(S(=O)(=O)c2cccc(C(=O)NNC(=O)COc3ccc(Cl)cc3C)c2)CC1 | x | n | n | n | n | n | x | x | x | x | x | x | x
c1ccc(-n2nnc3c(N4CCOCC4)ncnc32)cc1 | 30 | n | 81 | 75 | n | 50 | 66 | 55 | n | n | n | n | n
SMILES | HSP90 inh | SENP8 block-1 | SENP6 inh | SENP7 block | SENP1 inh | SENP8 block-2 | HSP90 confirm | luciferase ctr | SENP8 confirm | SENP6 confirm | SENP7 confirm | Casp3 select | SENP luc ctr
c1ccc2nc(-c3nc4ccccc4o3)ccc2c1 | 32 | n | 98 | 100 | n | 97 | 81 | 76 | 98 | 100 | 102 | 99 | 95
CCN(CC)c1ccc(/C=N/NC(=O)c2ccoc2C)cc1 | 31 | n | 97 | 101 | n | 95 | 59 | 54 | 97 | 100 | 103 | 98 | 83
Cc1cccc(N2C(=O)c3ccc(C(=O)Nc4ccccn4)cc3C2=O)c1 | n | n | n | n | n | n | x | x | x | x | x | x | x
CC(C)Cc1cc(C(=O)Nc2cccc(O)c2)no1 | 39 | n | 93 | 92 | n | 86 | 71 | 65 | 91 | 91 | 99 | 92 | 75
Cc1ccnc(NC(=O)/C=C/c2ccccc2Cl)c1 | 35 | n | 96 | 98 | n | 93 | 58 | 47 | 82 | 92 | 91 | 94 | 63
COc1ccccc1-c1nc2ccccc2nc1-c1ccccc1OC | n | n | n | n | n | n | x | x | x | x | x | x | x
O=C(Nc1nccs1)c1cc2c(s1)CCCCC2 | 59 | n | 95 | 98 | n | 95 | 86 | 81 | 98 | 99 | 102 | 97 | 87
COc1ccc(C(=O)/C=C/c2ccccc2F)c(OC(=O)c2ccc([N+](=O)[O-])cc2)c1 | 18 | n | 60 | n | n | n | 37 | n | n | n | n | n | n
CC(C)c1ccc(/C=N/Nc2ccc(C(=O)O)cc2)cc1 | 61 | n | 98 | 101 | n | 97 | 90 | 85 | 99 | 100 | 103 | 97 | 99
Cc1c(C)c2ccc(OCC(=O)Nc3ccccn3)cc2oc1=O | 25 | n | 64 | 95 | n | n | 64 | 28 | n | n | n | n | n
CCOc1cccc(C(=O)Nc2ccc3ccccc3c2)c1 | 19 | n | 93 | 92 | n | 88 | 47 | 37 | n | 66 | 99 | n | n
